This note sets out measurements from ChEMBL document CHEMBL3588803, “Design, synthesis and pharmacology of 1,1-bistrifluoromethylcarbinol derivatives as liver X receptor β-selective agonists” (Bioorg Med Chem Lett, 2015).

Molecules are shown by their SMILES.

Data set [1] in a line: Plasma concentration in CE-2 chow diet-fed golden Syrian hamster at 100 mg/kg, po after 8 hrs by HPLC-LC-MS/MS method. It counts as ADME, organism-based, Mesocricetus auratus. The essentials: (§1)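 Hamsters on chow diet received a single oral dose of 100 mg/kg. Heparin plasma was drawn from a forearm vein at 0.5, 1, 2, 3, 4, 6, 8, 10 and 24 h after dosing. Concentrations of parent drug and its carboxylic acid metabolite were measured in plasma.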

Data set [2] in a line: Plasma concentration in CE-2 chow diet-fed golden Syrian hamster at 100 mg/kg, po after 4 hrs by HPLC-LC-MS/MS method. It is filed as ADME, organism-based, Mesocricetus auratus. The procedure, abridged:
as §1

Data set [3] deals with Hamster. As to the kind of experiment: Hypolipidemic effect in Bio F1B hamster fed with high fat and cholesterol diet assessed as LDL-cholesterol level at 30 mg/kg, po relative to control. It counts as functional, Cricetinae.
The subject of data set [4] is Hamster. As to the kind of experiment: Hypolipidemic effect in Bio F1B hamster fed with high fat and cholesterol diet assessed as lipid-accumulation area in aortic arch at 10 mg/kg, po relative to control. It counts as functional, Cricetinae.
The test system of data set [5] is Hamster. As to the kind of experiment: Increase in ABCA1 gene expression in Bio F1B hamster intestine at 100 mg/kg, po. It is filed as functional, Cricetinae. The essentials:
(§2)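 Bio F1B hamsters were fed a high-fat, high-cholesterol diet and dosed orally. Gene expression was measured in intestine (ABCA1, ABCG5, ABCG8) and in peripheral blood (ABCA1).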

A short description of data set [6]: Plasma concentration in CE-2 chow diet-fed golden Syrian hamster assessed as 4-(4-(1,1,1,3,3,3-Hexafluoro-2-hydroxypropan-2-yl)-2,6-di-n-propylphenoxy)-butanoic acid level at 100 mg/kg, po after 3 hrs by HPLC-LC-MS/MS method. As to conditions: in vivo. It is filed as ADME, organism-based, Mesocricetus auratus. The essentials: as §1
Data set [7] relates to Hamster. As to the kind of experiment: Hypolipidemic effect in Bio F1B hamster fed with high fat and cholesterol diet assessed as lipid-accumulation area in aortic arch at 30 mg/kg, po relative to control. It counts as functional, Cricetinae.
Data set [8] relates to Syrian golden hamster. As to the kind of experiment: Drug metabolism in CE-2 chow diet-fed golden Syrian hamster assessed as 4-(4-(1,1,1,3,3,3-Hexafluoro-2-hydroxypropan-2-yl)-2,6-di-n-propylphenoxy)-butanoic acid formation at 100 mg/kg, po after 0.5 to 24 hrs by HPLC-LC-MS/MS method. It is filed as ADME, organism-based, Mesocricetus auratus. The following applies: in vivo. The essentials: as §1

Data set [9] relates to Hamster. Nature of the data set: Increase in ABCA1 gene expression in Bio F1B hamster intestine at 30 mg/kg, po. It is filed as functional, Cricetinae. The essentials: as §2
In data set [10] the test system is Hamster. Nature of the data set: Increase in ABCG8 gene expression in Bio F1B hamster intestine at 100 mg/kg, po. It counts as functional, Cricetinae. The essentials: as §2
The nature of data set [11]: Plasma concentration in CE-2 chow diet-fed golden Syrian hamster at 100 mg/kg, po after 2 hrs by HPLC-LC-MS/MS method. It counts as ADME, organism-based, Mesocricetus auratus. The procedure, abridged: as §1
For data set [12], the system named is Hamster. As to the kind of experiment: Hypolipidemic effect in Bio F1B hamster fed with high fat and cholesterol diet assessed as total cholesterol level at 100 mg/kg, po relative to control. It is filed as functional, Cricetinae.

As for `CCCc1cc(C(O)(C(F)(F)F)C(F)(F)F)cc(CCC)c1OCCCCN1C(=O)NC(C)(c2ccc(OC(C)C)cc2)C1=O` (configuration not stated), in [1], the concentration at 8 h was found to be 420 nM. Further, the concentration at 4 h in data set [2] was found to be 290 nM. Further, the Activity in data set [3] was 91%; in data set [4] it was 86%; in data set [7] it was 84%; in data set [12] it was 53%. Also, the “fold change (FC)” value was 5.2 in [5], 4 in [9] and 1.3 in data set [10]. Also, in [6], the Cp came to 409 ng/mL. In data set [8], the Drug metabolism entry is recorded as “metabolite_detected”. The compound further showed a concentration at 2 h in data set [11] of 320 nM.
